# Active and inactive are the calls of the source. No cut-off for these calls is given here.
# Experiments:
# [1] = system: SNU-182; assay: Growth inhibition of human SNU182 cells assessed as cell growth at 50 uM after 48 hrs by CCK8 assay relative to control; assay type: functional; details: SNU-182, 48 h, read-out: Activity
# [2] = organism: Homo sapiens; assay: Inhibition of TGFbeta1-induced NF-kB nuclear translocation in human SNU182 cells preincubated for 2 hrs followed by TGFbeta1 addition measured after 12 hrs in presence of zingerone by Western blot method; assay type: cell-based
# Procedure, shortened: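 Mixture added to SNU182 cells for 2 h before TGF-β1 for 12 h. Cytosolic and nuclear fractions analysed by Western blot for NF-κB, with COX4 as cytosolic and Lamin B1 as nuclear marker.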
# [3] = target: T1, NF-kappa-B inhibitor alpha (Homo sapiens) (UniProt P25963); assay: Inhibition of TGFbeta1-induced IkB-alpha phosphorylation in human SNU182 cells at 20 to 40 uM preincubated for 2 hrs followed by TGFbeta1 addition measured after 120 mins in presence of zingerone by Western blot method; assay type: cell-based
# T1 sequence (whole entry): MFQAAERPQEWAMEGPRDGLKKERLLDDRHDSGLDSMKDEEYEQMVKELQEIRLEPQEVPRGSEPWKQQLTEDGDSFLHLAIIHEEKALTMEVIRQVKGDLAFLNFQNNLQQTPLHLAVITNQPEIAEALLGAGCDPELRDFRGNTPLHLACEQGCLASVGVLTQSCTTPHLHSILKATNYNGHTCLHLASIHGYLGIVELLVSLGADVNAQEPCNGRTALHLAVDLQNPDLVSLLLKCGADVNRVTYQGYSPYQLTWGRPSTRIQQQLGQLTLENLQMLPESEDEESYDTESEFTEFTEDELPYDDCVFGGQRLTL
# Procedure, shortened: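 SNU182 cells pretreated with the mixture (20 and 40 µM) for 2 h, then exposed to TGF-β1 for 120 min. IκB protein assessed by Western blot, with GAPDH loading control.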
# [4] = system: SNU-182; assay: Inhibition of TGFbeta1-induced epithelial-mesenchymal transition in human SNU182 cells assessed as reduction in MMP9 mRNA expression at 12.5 uM preincubated for 2 hrs followed by TGFbeta1 addition measured after 48 hrs by qRT-PCR method; assay type: functional, cell-based
# Procedure, shortened: (§1)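 SNU182 cells pretreated 2 h with single agents (12.5 or 40 µM) or the mixture (20 or 40 µM), then TGF-β 5 ng/ml for 48 h. MMP-2 and MMP-9 mRNA measured by RT-PCR with densitometry and by qRT-PCR, fold change by the 2^-ΔΔCt method. Mean±SD of triplicates.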
# [5] = system: SNU-182; assay: Inhibition of TGFbeta1-induced epithelial-mesenchymal transition in human SNU182 cells assessed as reduction in MMP2 activity measured after 48 hrs in presence of zingerone by gelatin zymography assay; assay type: functional, cell-based
# Procedure, shortened: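 Cells serum-starved overnight in 0.2% FBS medium, then left untreated or given TGF-β 5 ng/ml and/or the mixture for 48 h. MMP-2 and MMP-9 activity in conditioned medium determined by gelatin zymography.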
# [6] = system: SNU-182; assay: (§2) Inhibition of TGFbeta1-induced epithelial-mesenchymal transition in human SNU182 cells assessed as reduction in MMP2 mRNA expression preincubated for 2 hrs followed by TGFbeta1 addition measured after 48 hrs in presence of zingerone by qRT-PCR method; assay type: functional, cell-based; procedure, shortened: as §1
# [7] = system: SNU-182; assay: Growth inhibition of human SNU182 cells after 48 hrs by CCK8 assay; assay type: functional, cell-based
# [8] = system: SNU-182; assay: Growth inhibition of human SNU182 cells at <12.5 uM after 48 hrs by CCK8 assay; assay type: functional, cell-based
# [9] = system: SNU-182; assay: Inhibition of TGFbeta1-induced migration in human SNU182 cells at 40 uM measured after 48 hrs in presence of (E)-1-(9-Ethyl-9H-carbazol-3-yl)-5-(4-hydroxy-3-methoxyphenyl)pent-1-en-3-one by wound healing assay; assay type: functional, cell-based
# Procedure, shortened: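 Wound healing: SNU182 monolayers at about 90% confluence scratched with a pipette tip and washed. Medium with TGF-β1, with or without 40 µM mixture, then added. Wound imaged at 0 and 48 h; relative motility from cell surface area. Mean±SD of triplicates.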
# [10] = system: SNU-182; assay: Inhibition of TGFbeta1-induced epithelial-mesenchymal transition in human SNU182 cells assessed as reduction in mesenchymal phenotype preincubated for 2 hrs followed by TGFbeta1 addition measured after 48 hrs in presence of (E)-1-(9-Ethyl-9H-carbazol-3-yl)-5-(4-hydroxy-3-methoxyphenyl)pent-1-en-3-one; assay type: functional, cell-based
# Procedure, shortened: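 Cells preincubated 2 h in serum-free medium with the mixture (20 and 40 µM), then treated with TGF-β1 5 ng/ml for 48 h. Morphology (spindle-like, elongated shape, scattering) assessed by microscopy.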
# [11] = system: SNU-182; assay: Inhibition of TGFbeta1-induced epithelial-mesenchymal transition in human SNU182 cells assessed as reduction in downregulation of E-cadherin expression at 40 uM preincubated for 2 hrs followed by TGFbeta1 addition measured after 48 hrs by Western blot method; assay type: functional, cell-based
# Procedure, shortened: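 SNU182 cells pretreated 2 h with single agents (12.5 or 40 µM) or the mixture (20 and 40 µM), then stimulated with TGF-β1 5 ng/ml for 48 h. E-cadherin and Snail protein detected by Western blot, with GAPDH as loading control.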
# [12] = system: SNU-182; assay: Growth inhibition of human SNU182 cells at <50 uM in presence of (E)-1-(9-Ethyl-9H-carbazol-3-yl)-5-(4-hydroxy-3-methoxyphenyl)pent-1-en-3-one after 48 hrs by CCK8 assay; assay type: functional, cell-based
# [13] = system: SNU-182; assay: Inhibition of TGFbeta1-induced epithelial-mesenchymal transition in human SNU182 cells assessed as reduction in MMP2 mRNA expression at 40 uM preincubated for 2 hrs followed by TGFbeta1 addition measured after 48 hrs by qRT-PCR method; assay type: functional, cell-based; procedure, shortened: as §1
# [14] = system: SNU-182; assay: as §2, with “(E)-1-(9-Ethyl-9H-carbazol-3-yl)-5-(4-hydroxy-3-methoxyphenyl)pent-1-en-3-one” for “zingerone”; assay type: functional, cell-based; procedure, shortened: as §1
# [15] = target: Mothers against decapentaplegic homolog 2 (Homo sapiens) (UniProt Q15796); assay: Inhibition of TGFbeta1-induced SMAD2 phosphorylation in human SNU182 cells at 20 to 40 uM preincubated for 2 hrs followed by TGFbeta1 addition measured after 48 hrs in presence of (E)-1-(9-Ethyl-9H-carbazol-3-yl)-5-(4-hydroxy-3-methoxyphenyl)pent-1-en-3-one by Western blot method; assay type: cell-based
# Procedure, shortened: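 SNU182 cells given the mixture (20 and 40 µM) for 2 h, then TGF-β1 5 ng/ml for 48 h. Smad2/3 phosphorylation by Western blot, with total Smad2/3 as loading control.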
# [16] = system: SNU-182; assay: Inhibition of TGFbeta1-induced epithelial-mesenchymal transition in human SNU182 cells assessed as reduction in MMP9 mRNA expression at 40 uM preincubated for 2 hrs followed by TGFbeta1 addition measured after 48 hrs by qRT-PCR method; assay type: functional, cell-based; procedure, shortened: as §1
# [17] = system: SNU-182; assay: Growth inhibition of human SNU182 cells at <50 uM after 48 hrs by CCK8 assay; assay type: functional, cell-based
# [18] = target: Mitogen-activated protein kinase; ERK1/ERK2 (Homo sapiens) (UniProt P27361+P28482); assay: Inhibition of TGFbeta1-induced p44/42 MAPK phosphorylation in human SNU182 cells measured after 48 hrs in presence of (E)-1-(9-Ethyl-9H-carbazol-3-yl)-5-(4-hydroxy-3-methoxyphenyl)pent-1-en-3-one by Western blot method; assay type: cell-based
# Procedure, shortened: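 SNU182 cells incubated 48 h with TGF-β1 5 ng/ml alone or together with the mixture at 20 and 40 µM, then lysed. Phospho-p42/44 MAPK detected by Western blot, with total p42/44 MAPK as loading control.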
# Chain of Mitogen-activated protein kinase; ERK1/ERK2 (Homo sapiens) (P27361 whole entry, looked up): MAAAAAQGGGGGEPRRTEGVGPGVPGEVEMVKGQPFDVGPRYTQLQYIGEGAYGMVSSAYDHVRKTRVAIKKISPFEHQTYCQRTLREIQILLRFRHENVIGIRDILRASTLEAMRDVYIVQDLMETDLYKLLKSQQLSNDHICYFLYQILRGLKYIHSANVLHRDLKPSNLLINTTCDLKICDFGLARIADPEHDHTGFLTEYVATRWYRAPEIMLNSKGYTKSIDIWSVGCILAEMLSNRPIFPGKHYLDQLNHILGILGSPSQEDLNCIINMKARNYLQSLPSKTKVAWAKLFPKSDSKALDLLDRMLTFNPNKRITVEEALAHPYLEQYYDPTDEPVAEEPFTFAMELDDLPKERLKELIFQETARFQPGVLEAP
# Chain of Mitogen-activated protein kinase; ERK1/ERK2 (Homo sapiens) (P28482 whole entry, looked up): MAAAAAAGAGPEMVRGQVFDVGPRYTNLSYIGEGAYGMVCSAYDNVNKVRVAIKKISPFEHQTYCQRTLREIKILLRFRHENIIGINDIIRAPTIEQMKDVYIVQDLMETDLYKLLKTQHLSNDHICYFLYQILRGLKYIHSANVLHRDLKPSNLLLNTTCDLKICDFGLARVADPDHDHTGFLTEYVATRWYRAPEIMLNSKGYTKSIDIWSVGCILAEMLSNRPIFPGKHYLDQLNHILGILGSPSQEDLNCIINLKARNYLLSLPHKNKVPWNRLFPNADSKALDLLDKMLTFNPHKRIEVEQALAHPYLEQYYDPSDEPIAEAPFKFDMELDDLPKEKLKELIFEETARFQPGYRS
# Chain of Mothers against decapentaplegic homolog 2 (Homo sapiens) (Q15796 whole entry): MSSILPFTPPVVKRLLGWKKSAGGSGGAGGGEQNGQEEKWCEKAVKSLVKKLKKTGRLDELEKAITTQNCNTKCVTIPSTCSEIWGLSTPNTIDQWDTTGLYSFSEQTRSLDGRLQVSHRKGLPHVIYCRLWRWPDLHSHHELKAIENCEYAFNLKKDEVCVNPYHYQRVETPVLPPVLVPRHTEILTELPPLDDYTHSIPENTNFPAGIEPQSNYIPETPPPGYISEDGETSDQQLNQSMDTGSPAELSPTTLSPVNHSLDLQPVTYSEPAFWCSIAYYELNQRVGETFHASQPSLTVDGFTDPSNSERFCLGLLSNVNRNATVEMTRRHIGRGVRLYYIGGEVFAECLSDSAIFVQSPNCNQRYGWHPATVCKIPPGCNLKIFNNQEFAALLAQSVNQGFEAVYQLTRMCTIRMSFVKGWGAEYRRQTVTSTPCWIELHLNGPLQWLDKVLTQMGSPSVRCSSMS
Structure (SMILES),growth at 50 µM [1] [%],inhibition [2],inhibition [3],inhibition [4],inhibition [5],inhibition [6],growth inhibition (GI) [7],growth inhibition (GI) [8],inhibition [9],inhibition [10],inhibition [11],growth inhibition (GI) [12],inhibition [13],inhibition [14],inhibition [15],inhibition [16],growth inhibition (GI) [17],inhibition [18]
CCn1c2ccccc2c2cc(/C=C/C(=O)CCc3ccc(O)c(OC)c3)ccc21,40,Dose-dependent effect,Active,inactive,Active,Dose-dependent effect,Dose-dependent effect,inactive,–,–,–,–,–,–,–,–,–,–
COc1cc(CCC(C)=O)ccc1O,–,–,–,–,–,–,–,–,Active,Dose-dependent effect,inactive,inactive,inactive,Dose-dependent effect,Active,inactive,inactive,Dose-dependent effect
